Series [1] relates to Mus musculus. In words: In vivo inhibition of mTORC1-mediated phosphorylation of 4EBP1 at ([…]) in human MCF7 cells xenografted into athymic nude mouse at 100 mg/kg, po after 32 hrs by Western blotting analysis relative to control. The series is classed as functional. The conditions noted are these: MCF7, 32 h. In general terms: A xenograft is tissue or cells of one species grown in another, often human tumour cells in immunodeficient mice.

Series [2] concerns Mus musculus. Kind of series: In vivo inhibition of mTORC2-mediated phosphorylation of AKT at serine 473 in human MCF7 cells xenografted into athymic nude mouse at 100 mg/kg, po after 1 hr by Western blotting analysis relative to control. The series is classed as functional. Conditions: MCF7, 1 h. In short, it runs like this: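 MCF-7 cells (DMEM, 10% FBS) were implanted subcutaneously at 5 × 10^6 cells in 50% cold HBSS/50% growth-factor-reduced matrigel into the hindflank of 5−8 week old female nude mice. At tumor size 40−150 mg, mice received a single oral dose of 100 mg/kg. Tumor lysates were pooled per group. Phospho-AKT (S473, T308), p70S6K (T389), S6 (S240/244) and 4E-BP1 (T37/46) were measured by Western blot normalized to α-tubulin.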

Series [3] is described as follows: Drug uptake in tumor of athymic mouse xenografted with human PC3 cells at 100 mg/kg, po after 1 hr. The series is classed as ADME, organism-based, Neoplasm, PC-3. Also on record: dose 100 mg/kg, route oral. The conditions noted are these: read-out: Drug uptake. In short, it runs like this: (§1)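 PC-3 cells (3 × 10⁶, passages 10–14, in ice-cold HBSS) were implanted sc in 5–8 week old male nude mice. Tumors of 200–500 mg received a single oral 100 mg/kg dose. Plasma and tumor were collected at 1, 4, 8, 16, 24 and 32 h and homogenized in buffer. Lysates were pooled per group (n = 5), and phospho-proteins were measured by Western blot normalized to α-tubulin.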

Series [4] in a line: Volume of distribution at steady state in Beagle dog at 3 mg/kg, iv. The series is classed as ADME, organism-based, Canis lupus familiaris. Also on record: dose 3 mg/kg, route intravenous. Conditions: in vivo, read-out: Vdss.
Series [5] in a line: AUC (0 to infinity) in cynomolgus monkey at 3 mg/kg, iv. Also on record: time infinity, dose 3 mg/kg, route intravenous. It counts as ADME, organism-based, Macaca fascicularis. Conditions: plasma. In short, it runs like this:
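Single-dose PK: female athymic nude mice (10 mg/kg), female CD rats and male beagle dogs (3 mg/kg), male cynomolgus monkeys (3 mg/kg), given iv and by oral gavage. Solution in EPW (5% ethanol/45% PEG400/water), with 1:2 HCl (m/m) for mouse, rat and dog and 1:1.5 HCl (m/m) for monkey. Plasma levels followed over 24 h.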

The nature of series [6]: Tmax in athymic nude mouse at 10 mg/kg, po. It counts as ADME, organism-based. Also on record: dose 10 mg/kg, route oral. Conditions: in vivo.
Series [7] has as its system Mus musculus. Kind of series: Toxicity in athymic nude mouse assessed as body weight loss at 100 mg/kg, po relative to control. It counts as organism-based. Also on record: dose 100 mg/kg, route oral. The conditions noted are these: in vivo.
The next series has as its system MCF7. In words: Antitumor activity against human MCF7 cells xenografted in athymic nude mouse at 100 mg/kg, po qd for 14 days relative to control. The series is classed as functional. In short, it runs like this: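 Female athymic nude (NCr) mice, 5–8 weeks old, bearing subcutaneous MCF-7 tumors staged at 100–200 mg. Compound given orally qd for 14 days at 50 or 100 mg/kg as a solution/fine suspension in water with a 1:1 molar ratio of 1 N HCl. Caliper tumor mass = length × width²/2, measured twice weekly; body mass recorded daily.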

The target of a further series is Cytochrome P450 2C9 (Homo sapiens, UniProt P11712). Kind of series: Inhibition of CYP2C9 (unknown origin). The series is classed as ADME.
A short description of series [8]: Plasma concentration in mouse at 100 mg/kg, po after 1 hr. It counts as ADME, organism-based. Also on record: dose 100 mg/kg, route oral.
The next series concerns the target Casein kinase II (Homo sapiens, UniProt P19784+P67870+P68400). In words: Inhibition of CK2 (unknown origin). It counts as protein-complex assay.
In series [9] the test system is Mus musculus. In words: In vivo inhibition of mTORC1-mediated phosphorylation of 4EBP1 at ([…]) in human PC3 cells xenografted into athymic nude mouse at 100 mg/kg, po after 4 hrs by Western blotting analysis relative to control. The series is classed as functional. Conditions: PC-3, 4 h. The procedure, abridged: (§2)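 PC-3 cells grown in DMEM with 20% FBS were implanted subcutaneously at 3 × 10^6 cells in ice-cold HBSS into the hindflank of 5−8 week old male nude mice. At tumor size 200−500 mg, mice received a single oral dose of 100 mg/kg. Plasma and tumors were collected at 1, 4, 8, 16, 24 and 32 h. Tumor lysates from each group (n = 5) were pooled. Phospho-proteins were quantified by Western blot and normalized to α-tubulin.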

The subject of series [10] is Mus musculus. Kind of series: In vivo inhibition of mTORC1-mediated phosphorylation of pS6 at (serine 240/244) in human PC3 cells xenografted into athymic nude mouse at 100 mg/kg, po after 32 hrs by Western blotting analysis relative to control. The series is classed as functional. The conditions noted are these: PC-3, 32 h. In short, it runs like this:
as §2

Series [11] deals with Mus musculus. Kind of series: In vivo inhibition of mTORC1-mediated phosphorylation of p70S6K at […] in human PC3 cells xenografted into athymic nude mouse at 100 mg/kg, po after 24 hrs by Western blotting analysis relative to control. The series is classed as functional. The conditions noted are these: PC-3, 24 h. The procedure, abridged:
as §2

Series [12] deals with Mus musculus. In words: In vivo inhibition of mTOR1-mediated phosphorylation of p70S6K at […] in human PC3 cells xenografted into athymic nude mouse at 100 mg/kg, po after 8 hrs by Western blotting analysis relative to control. The series is classed as functional. Conditions: PC-3, 8 h. The procedure, abridged:
as §1

A further series has as its target Cytochrome P450 3A4 (Homo sapiens, UniProt P08684). In words: Induction of CYP3A4 (unknown origin). It counts as ADME.

Sequence of Cytochrome P450 2C9 (P11712 whole entry): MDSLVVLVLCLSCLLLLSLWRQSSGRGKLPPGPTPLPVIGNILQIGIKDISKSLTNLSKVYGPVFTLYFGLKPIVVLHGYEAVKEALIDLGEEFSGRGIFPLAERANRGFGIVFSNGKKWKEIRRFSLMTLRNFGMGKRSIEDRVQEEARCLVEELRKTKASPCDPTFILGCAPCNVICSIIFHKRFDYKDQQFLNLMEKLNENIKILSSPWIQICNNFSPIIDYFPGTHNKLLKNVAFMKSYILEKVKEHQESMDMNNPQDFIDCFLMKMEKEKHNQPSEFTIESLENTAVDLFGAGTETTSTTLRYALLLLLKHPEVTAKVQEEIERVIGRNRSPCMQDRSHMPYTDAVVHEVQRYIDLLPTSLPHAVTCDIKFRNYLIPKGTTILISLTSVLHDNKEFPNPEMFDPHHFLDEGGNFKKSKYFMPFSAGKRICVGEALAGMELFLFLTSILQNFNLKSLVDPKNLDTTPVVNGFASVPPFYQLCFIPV
Sequence of Cytochrome P450 3A4 (P08684 whole entry): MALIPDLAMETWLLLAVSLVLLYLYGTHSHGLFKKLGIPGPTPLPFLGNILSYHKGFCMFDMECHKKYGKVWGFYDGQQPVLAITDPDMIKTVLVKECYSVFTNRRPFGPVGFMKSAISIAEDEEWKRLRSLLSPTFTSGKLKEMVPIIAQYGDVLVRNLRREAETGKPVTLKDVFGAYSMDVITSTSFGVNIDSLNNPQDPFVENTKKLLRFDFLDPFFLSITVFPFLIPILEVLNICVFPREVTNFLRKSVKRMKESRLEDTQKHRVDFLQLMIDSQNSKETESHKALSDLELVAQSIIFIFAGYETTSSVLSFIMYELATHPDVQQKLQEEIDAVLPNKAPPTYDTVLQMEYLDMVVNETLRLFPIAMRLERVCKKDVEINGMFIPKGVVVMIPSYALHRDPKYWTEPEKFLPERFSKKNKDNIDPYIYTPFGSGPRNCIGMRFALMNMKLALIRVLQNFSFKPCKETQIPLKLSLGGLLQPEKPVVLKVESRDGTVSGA
Sequence of Casein kinase II (P67870 whole entry): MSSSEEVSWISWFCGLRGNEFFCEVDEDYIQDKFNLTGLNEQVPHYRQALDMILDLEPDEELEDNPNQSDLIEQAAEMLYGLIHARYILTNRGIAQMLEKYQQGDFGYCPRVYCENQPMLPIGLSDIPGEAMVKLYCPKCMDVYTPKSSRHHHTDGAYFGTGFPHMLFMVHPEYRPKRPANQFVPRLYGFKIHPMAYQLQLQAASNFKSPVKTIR
Sequence of Casein kinase II (P68400 whole entry): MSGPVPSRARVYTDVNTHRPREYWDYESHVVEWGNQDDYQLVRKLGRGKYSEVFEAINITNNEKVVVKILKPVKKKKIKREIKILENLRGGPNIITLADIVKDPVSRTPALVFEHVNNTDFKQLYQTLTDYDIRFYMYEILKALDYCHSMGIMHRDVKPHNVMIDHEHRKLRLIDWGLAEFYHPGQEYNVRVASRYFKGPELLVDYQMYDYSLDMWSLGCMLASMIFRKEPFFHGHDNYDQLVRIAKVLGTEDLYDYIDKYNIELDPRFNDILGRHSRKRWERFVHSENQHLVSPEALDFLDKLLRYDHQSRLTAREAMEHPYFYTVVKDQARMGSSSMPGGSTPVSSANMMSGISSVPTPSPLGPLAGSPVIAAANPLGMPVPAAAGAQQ
Sequence of Casein kinase II (P19784 whole entry): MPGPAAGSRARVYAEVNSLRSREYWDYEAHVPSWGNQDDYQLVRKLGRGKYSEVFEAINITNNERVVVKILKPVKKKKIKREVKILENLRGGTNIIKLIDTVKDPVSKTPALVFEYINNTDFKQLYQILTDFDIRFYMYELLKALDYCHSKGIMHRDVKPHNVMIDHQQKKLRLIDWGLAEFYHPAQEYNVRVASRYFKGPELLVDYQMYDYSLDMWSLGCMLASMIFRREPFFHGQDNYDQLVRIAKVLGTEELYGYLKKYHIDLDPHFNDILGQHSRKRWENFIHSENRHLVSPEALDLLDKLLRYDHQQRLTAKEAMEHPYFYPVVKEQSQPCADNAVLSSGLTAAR

Take `Cc1c(C(=O)N2CCOc3ccc(-c4ccc(N)nc4)cc3C2)ccc(S(C)(=O)=O)c1F`: the inhibition in vivo (commonly the drop in the measured response relative to a control, in per cent) at 100 mg/kg is 3% with Mus musculus [1]; 93% with Mus musculus [2]; 84% in the series with Mus musculus [9]; -20% in the series on Mus musculus [10]; 11% with Mus musculus [11]; 92% with Mus musculus [12]. For the same molecule, the results for the concentration at 1 h in [3] and in series [8] were 28.8 µM and 22 µM, respectively. The Vd in series [4] turned out to be 3.15 L/kg. For the same molecule, the AUC(0-inf) – broadly, the area under the concentration-time curve extrapolated to infinity – in [5] was determined as 1.31 µM·h. Further, in series [6], the Tmax (as a rule, the time at which the peak concentration occurs) was 30 min. Also, the results for the Activity in the series on Mus musculus [7], with MCF7 and at Cytochrome P450 3A4 were 2.8%, 40% and 50 µM, respectively. This molecule also showed an INH on Cytochrome P450 2C9 of 10.6 µM. Moreover, the IC50 (as a rule, the midpoint of a concentration-inhibition curve) against Casein kinase II is more than 10 µM.

For the origin of these results see ChEMBL document CHEMBL2331117 (J Med Chem, 2013).
